ATG4B inhibitor: blocks human ATG4B protease cleavage of LC3 substrate | Q9Y4P1 | ATG4B cleavage of LC3-PLA2, NBD-HPC fluorescence, 1 h | inhibition, % at 8.33 µM | 0.51% of 340,000 active; in the data active = inhibition above about 40%
Target sequence (Q9Y4P1 whole entry, looked up): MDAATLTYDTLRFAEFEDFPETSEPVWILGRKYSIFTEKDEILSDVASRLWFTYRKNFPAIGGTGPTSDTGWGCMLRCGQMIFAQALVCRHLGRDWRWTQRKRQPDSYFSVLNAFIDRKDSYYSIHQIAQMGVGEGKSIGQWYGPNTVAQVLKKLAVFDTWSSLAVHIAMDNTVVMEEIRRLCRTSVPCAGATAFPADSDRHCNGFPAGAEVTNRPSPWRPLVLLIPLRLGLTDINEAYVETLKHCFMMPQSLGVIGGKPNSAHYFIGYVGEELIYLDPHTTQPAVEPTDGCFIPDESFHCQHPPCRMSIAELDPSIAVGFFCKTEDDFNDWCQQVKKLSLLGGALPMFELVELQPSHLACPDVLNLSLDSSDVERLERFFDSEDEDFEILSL
Dynein transport: dynein cargo transport inhibition; 3617.4 mouse cells, GR-EGFP nuclear translocation imaging; test concentration mostly 20 µM; stimulated with dexamethasone, 1 µM; active compounds read low; z-score, hits read low; 0.47% of 220,000 active;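 active = plate z-score of nuclear minus cytoplasmic receptor signal below a set negative limit, without overly bright fluorescence or cell loss, cut at about -3.5 in these data, passing the limit was not always enough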;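 also: z-score of nuclear minus cytoplasmic ring GR-EGFP intensity difference per well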
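Buffer or medium – tet-free medium with charcoal-stripped serum · Signal – automated 10x imaging of fixed Hoechst-stained cells · Also added – dexamethasone agonist, 1.0 µM final, for 30 min · Incubation – induction 48 h, compound 1 h, agonist 30 min · Read-out – GR-EGFP nuclear translocation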
MEKK2mut PB1 HTS: signal of MEK5 binding to mutant human MEKK2 PB1 domain; percent response, % at 10 µM; bead flow cytometry, Alexa488-MEK5 binding to MEKK2 mutant; 0.35% of 290,000 active; in the data active = percent response above about 24%, passing the limit was not always enough
MEKK2wt PB1 HTS: raises or lowers MEK5 binding to wildtype human MEKK2 PB1 domain | bead flow cytometry, Alexa488-MEK5 binding to MEKK2 WT; actives lie on both sides | binding response (% of control), % at 10 µM | 1.1% of 290,000 active | AID 1531; in the data active = binding response below about 67% or above about 130%
B2AR ag: activates human beta-2 adrenergic receptor causing internalization; P07550; Am2.2-beta2AR cells, FAP receptor internalization, flow cytometry; response, % (test concentration not listed); 0.43% of 340,000 active; AID 504454;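 active = response above a set limit, near 3 SD of response in nonfluorescent compounds, cut at about 42% in these data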
MEKK3 PB1 HTS: modulators (inhibitors or enhancers) of MEK5 binding to human MEKK3 PB1 domain. binding response (% of control), % at 10 µM. AID 1529. 1.4% of 290,000 active. Q99759. bead-based flow cytometry, Alexa488-MEK5 binding to MEKK3; actives lie on both sides; 0 = blocked by unlabeled MEK5, 100 = vehicle;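 active = binding response more than 3 SD above or below the average of its plate-row segment, actives on both sides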;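 also: Alexa488 bead fluorescence after subtracting the streptavidin-only scavenger bead signal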
MEKK2wt confirm: raises or lowers MEK5 binding to wildtype human MEKK2, retest; 2.4% of 5,900 active; binding response (% of control), % at 10 µM; bead flow cytometry, Alexa488-MEK5 binding to MEKK2 WT; actives lie on both sides; shares compounds with MEKK3 PB1 HTS; in the data active = binding response below about 16% or above about 210%; inactive = in between
MEKK2mut confirm: signal of MEK5 binding to mutant human MEKK2, retest; bead flow cytometry, Alexa488-MEK5 binding to MEKK2 mutant; percent response, % at 10 µM; shares compounds with MEKK3 PB1 HTS; AID 1893; 2% of 5,900 active; in the data active = percent response mostly above about 71%, no sharp cut-off; inactive = mostly below about 38%;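 also: higher means compound restores mutant binding toward wildtype level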
MEKK3-MEK5 inh: MEKK3-MEK5 PB1 inhibition, single concentration confirmation; shares compounds with MEKK3 PB1 HTS; bead flow cytometry, Alexa488-MEK5 binding to MEKK3; active compounds read low; binding response (% of control), % at 10 µM; 1.8% of 5,900 active;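 active = binding response below 72% of control, or above a set upper limit, though filed actives all read lower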;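 also: lower values mean stronger disruption of MEK5 binding to MEKK3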
Each line names hits and unclear results; the compound was inactive in the other large screens (follow-up assays come after a bar, where shown); [ ] = remark or other dose. Rows were chosen to be rich in hits. Some 2.9% of all compounds tested hit in one or more screens of this group.

Cn1c(N/N=C\c2cccc(O)c2)cc(=O)n(C)c1=O	MEKK3 PB1 HTS 146 | MEKK2wt confirm inactive | MEKK2mut confirm inactive | MEKK3-MEK5 inh inactive
O=C1c2ccccc2NC2(CCCC2)N1O	none
O=C(Nc1ccc(C(=O)N2CCOCC2)cc1)C1CC1	none (no result: Dynein transport, MEKK2mut PB1 HTS, MEKK2wt PB1 HTS, MEKK3 PB1 HTS)
CN1CCN(C2=C(Cl)C(=O)N(c3cccc(Cl)c3)C2=O)CC1	none
O=C(N/N=C/c1ccc2ncccc2c1)c1cc(-c2cccs2)nc2ccccc12	MEKK2wt PB1 HTS 30.0[inhibitor], MEKK3 PB1 HTS 35.0[inhibitor] | MEKK2wt confirm inactive | MEKK2mut confirm inactive | MEKK3-MEK5 inh inactive
Cc1cc(/C=N/Nc2nc(N)ncc2[N+](=O)[O-])c(C)n1-c1ccccc1F	none (no result: ATG4B inhibitor, B2AR ag)
CCc1cccc2c(C(=O)C(F)(F)F)cn(CC(=O)N3CCOCC3)c12	MEKK3 PB1 HTS 147 | MEKK2wt confirm inactive | MEKK2mut confirm inactive | MEKK3-MEK5 inh inactive
CC1(C)CC[C@]2(C(=O)O)CC[C@]3(C)C(=CCC4[C@@]5(C)CC[C@H](O)C(C)(C)C5CC[C@]43C)C2C1 (stereo partly specified)	none
CCOC(=O)Cc1csc(NC(=O)c2sc3nc4cc(C)ccc4cc3c2N)n1	MEKK3 PB1 HTS 144 | MEKK2wt confirm inactive | MEKK2mut confirm inactive | MEKK3-MEK5 inh inactive
Cc1ccc(/C=N/NC(=O)c2ccoc2C)o1	MEKK3 PB1 HTS 130.0 | MEKK2wt confirm inactive | MEKK2mut confirm inactive | MEKK3-MEK5 inh inactive
COc1ccc(CCNC(=O)CSc2nc(O)cc(=O)[nH]2)cc1OC	MEKK3 PB1 HTS 134.0 | MEKK2wt confirm inactive | MEKK2mut confirm inactive | MEKK3-MEK5 inh inactive
C=C(C)[C@@H]1CC=C(CN2CCC(N3CCC(C(=O)N4CCCC4)CC3)CC2)CC1	MEKK2wt PB1 HTS 142 | MEKK2wt confirm inactive | MEKK2mut confirm inactive | MEKK3-MEK5 inh inactive
O=C(CCl)N(Cc1cc(=O)[nH]c2ccccc12)c1ccccc1	none (no result: Dynein transport)
NCCc1c(-c2ccccc2)n(-c2ccccc2)c2ccccc12	MEKK2mut PB1 HTS 62, MEKK2wt PB1 HTS 197 | MEKK2wt confirm inactive | MEKK2mut confirm inactive | MEKK3-MEK5 inh inactive
Cc1nc(SCC(=O)OCc2ccccc2)c(C#N)c(-c2ccccc2)c1C(=O)Nc1ccccc1	none
Cc1ccc(OCC(=O)N(C)CC(=O)NCc2ccco2)c(Br)c1	none (no result: Dynein transport, MEKK2mut PB1 HTS, MEKK2wt PB1 HTS, MEKK3 PB1 HTS)
CCc1noc(C)c1C(=O)N(CC)c1nc2c(C)cccc2s1	none (no result: Dynein transport, MEKK2mut PB1 HTS, MEKK2wt PB1 HTS, MEKK3 PB1 HTS)
Cc1c(C)[n+](=O)c(-c2cccs2)c(C)n1[O-]	MEKK2wt PB1 HTS 0.0[inhibitor], MEKK3 PB1 HTS 1.0[inhibitor] | MEKK2wt confirm inactive | MEKK2mut confirm inactive | MEKK3-MEK5 inh inactive
CC(C)Oc1c(N2CCOCC2)c(=O)c1=O	none
CCOC(=O)Cc1nc(-c2ccccc2)n[nH]1	MEKK2wt PB1 HTS 1.0[inhibitor] | MEKK2wt confirm inactive | MEKK2mut confirm inactive | MEKK3-MEK5 inh inactive
CN(Cc1ccccn1)Cc1cn(Cc2ccccc2)nc1-c1ccc2c(c1)OCO2	MEKK2wt PB1 HTS 196.0 | MEKK2wt confirm inactive | MEKK2mut confirm inactive | MEKK3-MEK5 inh inactive
CN(c1ccc(F)cc1)S(=O)(=O)c1ccc(Cl)c(C(=O)Nc2ccc3c(c2)CCC3)c1	MEKK3 PB1 HTS 134 | MEKK2wt confirm inactive | MEKK2mut confirm inactive | MEKK3-MEK5 inh inactive
O=C(C1CC1)N1CCN(C(c2ccccc2)c2ccccc2)CC1	none
